Screening data deposited in PubChem BioAssay by SRMLSC.
The list is not random: actives were taken first. Their share in the collection is about 4.3%.
RAM inhibit = inhibitors of the yeast RAM network. 190,000 compounds, 1.8% hits. inhibition, % at 50 µM. S. cerevisiae dse1pr::URA3 reporter, 5-FOA growth OD615, 2 d; analog-sensitive cbk1-as2 kinase mutant strain. AID 868;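 active = inhibition above a set limit, 3 SD over mean compound inhibition, cut at about 8.4% in these data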;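 also: inhibition rescues growth on 5-FOA so higher OD means more RAM inhibition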
WT yeast gro inh = growth inhibition of WT yeast, mitochondrial fusion screen; mitochondrial fusion phenotypic screen, WT strain; inhibition, % at 10 µM; AID 1362; 190,000 compounds, 2.1% hits; in the data active = inhibition above about 58%; tested in S. cerevisiae
Yeast growth inh = yeast BB579 growth reduction in restrictive medium; 140,000 compounds, 0.51% hits; S. cerevisiae BB579 growth, OD615, 48 h; AID 804; inhibition, % at 10 µM;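 active = inhibition above a set limit, 3 SD over the mean compound inhibition, cut at about 44% in these data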
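Assay system – yeast BB579 (DeaD) · Dosing – single compound dose of 10 µM, 0.25% DMSO final · Detection – OD615 turbidity measurement · Buffer or medium – CSMM-D restrictive synthetic medium containing dextrose (glucose) · Benchmarks – positive control amphotericin B 10 µg/mL · Incubation – 48 h exposure, 30 °C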
Yeast life ext = yeast lifespan extension. S. cerevisiae growth with nicotinamide, OD615; deaD strain in restrictive glucose medium. inhibition of the nicotinamide effect, % at 10 µM. 130,000 compounds, 0.68% hits. AID 775;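 active = inhibition above a set limit, placed 3 SD over the median of all compounds, cut at about 26% in these data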
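System: Modified budding yeast, DeaD strain | Buffer or medium: Restrictive glucose medium | Also added: 1.5 mM nicotinamide | Doses: 10 µM single point, 0.25% DMSO | Schedule: 48 h compound exposure at 30 °C, humidified | Detection: Absorbance at 615 nm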
Each line names hits and unclear results; the compound was inactive in the other large screens.

Cc1nc(N2CCOCC2)c2oc3ccccc3c2n1	none
Cc1ccc2nc(N(CCCN(C)C)C(=O)c3ccco3)sc2c1	none (no result: Yeast growth inh, Yeast life ext)
CCCCNC(=O)C1=C(N)C(C(=O)Nc2ccc(C)c(S(=O)(=O)N3CCCCC3)c2)SC1=Nc1ccc(C)cc1C (centres undefined)	WT yeast gro inh 60
CCn1ccnc1CN(C)Cc1nc(Cc2cccc(C(F)(F)F)c2)no1	none (no result: Yeast growth inh, Yeast life ext)
NC(=O)c1ccsc1NC(=O)CSc1nnc2ccccn12	none (no result: Yeast growth inh, Yeast life ext)
CCCCNC(=S)N1CCn2cccc2C1c1ccc(F)cc1 (centres undefined)	WT yeast gro inh 61 (no result: Yeast growth inh, Yeast life ext)
c1ccc(-c2cc(-c3nc4ccccc4[nH]3)c3ccccc3n2)cc1	WT yeast gro inh 60
CN(c1ccccc1)S(=O)(=O)c1ccc(NC(=S)NC(=O)C2CC2)cc1	WT yeast gro inh 68
Cc1ccc(Nc2nc(N3CCN(C)CC3)nc(N)c2[N+](=O)[O-])cc1C	WT yeast gro inh 83
COC(=O)c1cc(NS(=O)(=O)c2ccc(NC(C)=O)cc2)cc(C(=O)OC)c1	none
COc1ccccc1-c1nnc(SCC(=O)Nc2c(Cl)cccc2Cl)o1	none
COc1nc(Cl)cn(-c2ccc(C)cc2)c1=O	none
Cc1ccc(CSCc2nc3ccccc3[nH]2)cc1	WT yeast gro inh 67.5 (no result: Yeast growth inh, Yeast life ext)
Cc1ccc(N(CC(N)=O)C2SC(=O)N(Cc3ccccc3)C2=O)cc1 (centres undefined)	RAM inhibit 9.4
c1ccc2c(c1)oc1c(N3CCOCC3)ncnc12	Yeast growth inh 55.6
Cc1[nH]n(-c2ccccc2)c(=O)c1/C=N/O	none
CCn1cc(/C=N\NC(=O)c2ccccc2Cl)cn1	none
CSc1nc2ccc(Cl)cc2[nH]1	none (no result: Yeast life ext)
CC(C)(C)SCCNC(=O)c1ccc(Cl)c([N+](=O)[O-])c1	WT yeast gro inh 81
Cc1cccc(OCCCC(=O)Nc2ccc(N3CCCCC3)cc2)c1C	WT yeast gro inh 61
COc1ccc(S(=O)(=O)N2CCOCC2)cc1NC(=O)COc1cccnc1[N+](=O)[O-]	none (no result: Yeast growth inh, Yeast life ext)
Cc1cc(C)cc(CC2CC(=O)N(c3ccc(Cl)cn3)C2=O)c1 (centres undefined)	Yeast life ext 42.8
Nc1ccc(S(=O)(=O)c2ccc(Cl)cc2)cc1	none
O=C(COc1ccc(Cl)cc1Cl)OCC(=O)N1CCCc2ccccc21	none
COc1cccc(N=Nc2c(N)[nH]n3c(=O)cc(-c4ccccc4)nc23)c1	none
Nc1nc(COc2ccc3ccccc3c2)cs1	WT yeast gro inh 75
O=C(Nc1ccc2nc3n(c(=O)c2c1)CCCC3)c1cccc([N+](=O)[O-])c1	RAM inhibit 8.8
COc1ccc(O)c(C(=O)c2cc(C(=O)NCCc3ccccc3)c(=O)n(CCc3ccccc3)c2)c1	none
CCn1c(=O)c([N+](=O)[O-])c(Cl)c2ccccc21	WT yeast gro inh 62 (no result: Yeast growth inh, Yeast life ext)
CN(c1ccccc1C(=O)Nc1ccc(F)c(Cl)c1)S(C)(=O)=O	none (no result: Yeast growth inh, Yeast life ext)
Cc1nn(Cc2ccccc2)c(C)c1C(=O)OCC(=O)c1cc(C)n(C2CC2)c1C	RAM inhibit 9.1
c1ccc(-c2nc3ccccn3c2NC2CCCC2)nc1	WT yeast gro inh 68.4 (no result: Yeast growth inh, Yeast life ext)
COc1ccccc1Nc1nc(N)nc(-c2oc3ccccc3c2C)n1	RAM inhibit 9.8
CC(C)(C)c1ccc(OCc2ccc(C(=O)N/N=C3\CC4CC=CC34)cc2)cc1 (centres undefined)	WT yeast gro inh 72.1
COc1ccccc1-c1cc(C(=O)Nc2ccccc2SC)no1	RAM inhibit 9.0
O=C(COc1c(F)c(F)c(C(F)(F)F)c(F)c1F)Nc1ccc(N2CCOCC2)c(Cl)c1	WT yeast gro inh 70
CCCCNC(=O)C(c1ccc(-c2ccccc2)cc1)N(CCN1CCOCC1)C(=O)CCCCCN1C(=O)NC(c2ccc([N+](=O)[O-])cc2)C(C(=O)OCc2ccccc2)=C1C (centres undefined)	none
Cc1ccc(-n2c(Cl)c(Cl)nc(Cl)c2=O)cc1	Yeast growth inh 99.5
COC(=O)c1sc(-c2ccccc2)cc1NC(=O)c1cc(OC)cc(OC)c1	RAM inhibit 8.8
COC(=O)c1sc(S(=O)(=O)Nc2ccc(Br)cc2)c(C(=O)OC)c1C	RAM inhibit 8.7, Yeast life ext 42
Cc1ccc(C2=NNC(=O)C(P(=O)(c3ccccc3)c3ccccc3)C2)cc1 (centres undefined)	none (no result: Yeast growth inh, Yeast life ext)
Cc1cccc(-c2nsc(SCC(=O)c3ccc(Cl)cc3)n2)c1	none
NC(=O)NC(=O)CSc1nc(C2CCCCC2)n(-c2ccccc2)n1	none
O=C(N/N=C\c1cccc([N+](=O)[O-])c1O)C1COc2ccccc2O1 (centres undefined)	Yeast growth inh 64.0
O=C(c1cccc([N+](=O)[O-])c1)n1nc(-c2ccccc2)nc1NCc1ccccc1	RAM inhibit 9.7
CCOC(=O)C(=O)c1csc(NC(=O)CCSc2ccc(C)cc2)n1	none (no result: Yeast growth inh, Yeast life ext)
Cc1nn(-c2ccc3ccccc3c2)c(=O)c2ccccc12	none (no result: Yeast growth inh, Yeast life ext)
COC(=O)/C(=C\c1ccc2c(c1)c1ccccc1n2C)NC(=O)c1ccccc1	RAM inhibit 8.6
CC(=O)Nc1ccc(N2CCOCC2)c([N+](=O)[O-])c1	none (no result: Yeast growth inh, Yeast life ext)
COc1cc(CCCN2C(=S)NC[C@@H]2c2ccccc2)cc(OC)c1OC	none (no result: Yeast growth inh, Yeast life ext)
CCCCN=CC1=C(O)CC(c2ccccc2)CC1=O (centres undefined)	none (no result: Yeast growth inh, Yeast life ext)
Cc1ccccc1C(=O)O/N=C/c1c(N2CCOCC2)n(C)c2ccccc12	Yeast growth inh 79
O=C(CSc1nnc(-c2cccnc2)s1)Nc1cccc(C(=O)O)c1	RAM inhibit 10
Cc1ccc(/C(O)=C/C(=O)C(=O)NNC(=O)C(O)(c2ccccc2)c2ccccc2)cc1	none (no result: Yeast life ext)
CCC(C)(C)NC(=O)c1ccc2c(c1)OCCO2	none (no result: Yeast growth inh, Yeast life ext)
CC(Oc1cccc(Cl)c1)C(=O)NCCCCc1ccccc1 (centres undefined)	none
CC(C)CCN(C(=O)Nc1ccc(Cl)cc1)C1CCN(C(C)C)CC1	none (no result: Yeast growth inh, Yeast life ext)
COc1ccccc1N1CCN(C(=O)c2oc3ccc(Br)cc3c2C)CC1	WT yeast gro inh 78.9
CC(=O)Nc1ccc(S(=O)(=O)NCC2CCC(C(=O)NC(C)c3ccc4c(c3)OCCO4)CC2)cc1 (centres undefined)	none (no result: Yeast growth inh, Yeast life ext)
CCn1c(-c2cc(-c3ccc(C)c(C)c3)nc3ccccc23)n[nH]c1=S	WT yeast gro inh 58 (no result: Yeast growth inh, Yeast life ext)
CCCCNC(=S)N1CCN(c2ccccc2Cl)CC1	WT yeast gro inh 66 (no result: Yeast growth inh, Yeast life ext)
O=C(O)C1C2C=CC(C2)C1C(=O)Nc1ccc(C(=O)N2CCCCC2)cc1 (centres undefined)	WT yeast gro inh 68
CCOC(=O)C/C(C)=N/NC(=O)Nc1ccccc1	Yeast life ext 31
CCOC(=O)C1=C(O)/C(=C/c2ccc(OCC(=O)O)c(OCC)c2)SC1=Nc1ccc(C)cc1	none (no result: Yeast growth inh, Yeast life ext)
Cc1nn(-c2nc3ccccc3[nH]2)c(=O)c2ccccc12	WT yeast gro inh 90.5 (no result: Yeast growth inh, Yeast life ext)
CCOC(=O)c1oc2ccccc2c1NC(=O)c1cccc(OC)c1OC	none
CNC(=S)N/N=C/c1cn(Cc2c(F)cccc2Cl)c2ccccc12	WT yeast gro inh 61.9
CC(C)c1nnc(NC(=O)CSc2nnc(NC(=O)c3c(F)cccc3F)s2)s1	RAM inhibit 10 (no result: Yeast growth inh, Yeast life ext)
Cc1c(NC(=O)c2ccc(C(C)(C)C)cc2)cccc1[N+](=O)[O-]	none
O=C(/C=C/c1ccccc1)Nc1cccc(S(=O)(=O)Nc2ccccc2F)c1	RAM inhibit 9.3
Cc1nc2ccccn2c1C(=O)NC1CCCC1	none (no result: Yeast growth inh, Yeast life ext)
O=C(O)c1ccccc1Nc1ccc([N+](=O)[O-])cc1	Yeast growth inh 95
